# High-throughput results as filed in PubChem BioAssay.
# OXTR potentiator = human OXTR potentiators, primary screen, fluorescence, CHO-OTR cells, Fluo-8 calcium; Oxytocin receptor (Homo sapiens), P30559; Fluo-8 calcium fluorescence, potentiator mode; 0% = oxytocin EC15, 100% = EC100; activation, % at 3 µM; actives 0.061% (n = 320,000);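 active = activation above that plate's cutoff, the mean activation of tested compounds plus 3 SD, cut at about 6.6% in these data, passing the limit was not always enough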;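 note: 100% uses oxytocin at 75 nM as the full agonist control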
#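 System: human OTR in CHO cells; Also added: sub-maximal oxytocin, roughly EC15; Timing: compound 6 min at room temperature before oxytocin, 100 s read; Technique: Fluo-8 intracellular calcium fluorescence, ex 470-495, em 515-575 nm; Controls: oxytocin EC15 low and EC100 high; Replication: singlicate.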
# zfTRPN1 agonist = zebrafish TRPN1 channel agonists, primary screen, cell-based, HEK293, calcium fluorescence. HEK293 zebrafish TRPN1-YFP, Fluo-8 calcium fluorescence; 100% = response to 87 µM carbachol. activation, % at 3 µM. actives 0.18% (n = 220,000);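 active = activation above its plate's cutoff, the mean activation of test wells on that plate plus 3 SD, cut at about 19% in these data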;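 note: 0% = DMSO alone and 100% = 87 µM carbachol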
#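 Material – zebrafish TRPN1-YFP in HEK293 cells · Doses – 3 µM single point · Schedule – dye 1 h 37 °C plus 30 min RT · Signal – Fluo-8 calcium fluorescence, excitation 470-495 nm, emission 515-575 nm · Read-out – % activation versus carbachol response · Control set – carbachol high, DMSO low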
# TRPML3 ag = human TRPML3 channel agonists, primary screen, cell-based, HEK293 TRPML3-YFP, Fluo-8 calcium fluorescence, 3 µM; AID 1448, 2008; activation, % at 3 µM; actives 0.29% (n = 220,000); 100% = the carbachol control signal; Mucolipin-3 (Homo sapiens), Q8TDD5;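 active = activation above its plate's cutoff, the mean activation of the plate's test wells plus 3 SD, cut at about 12% in these data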;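 note: 0% = DMSO only wells and 100% = carbachol wells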
# Target sequence (Q8TDD5 whole entry, looked up): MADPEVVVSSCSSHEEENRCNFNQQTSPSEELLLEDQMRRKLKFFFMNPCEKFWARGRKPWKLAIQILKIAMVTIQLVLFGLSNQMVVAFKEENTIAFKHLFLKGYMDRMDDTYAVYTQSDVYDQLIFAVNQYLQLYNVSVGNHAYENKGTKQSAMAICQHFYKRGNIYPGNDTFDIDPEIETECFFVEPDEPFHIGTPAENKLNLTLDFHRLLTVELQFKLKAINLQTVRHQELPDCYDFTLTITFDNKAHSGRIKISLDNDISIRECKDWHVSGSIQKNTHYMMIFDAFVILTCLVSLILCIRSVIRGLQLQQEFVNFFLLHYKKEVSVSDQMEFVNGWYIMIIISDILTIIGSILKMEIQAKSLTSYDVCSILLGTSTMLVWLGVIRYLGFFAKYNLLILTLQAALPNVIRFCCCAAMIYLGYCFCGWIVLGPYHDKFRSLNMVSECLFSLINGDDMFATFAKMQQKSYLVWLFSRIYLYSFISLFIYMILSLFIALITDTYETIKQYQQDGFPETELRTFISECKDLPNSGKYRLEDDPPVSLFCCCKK
#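 Material: HEK293 cells stably carrying human TRPML3-YFP; compound dosing: single dose, 3 µM final nominal compound, 0.3% DMSO final; incubation: 1-h 37 °C dye load, 5-s basal, 120-s post-compound reads; technique: Fluo-8 intracellular calcium fluorescence, excitation 470-495 nm, emission 515-575 nm; read-out basis: percent activation from peak-to-basal fluorescence ratio, scaled between DMSO and carbachol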
# OXTR agonist = human OXTR agonists, primary screen, fluorescence, CHO-OTR cells, Fluo-8 calcium | Fluo-8 calcium fluorescence; normalized: DMSO 0%, oxytocin 100% | actives 0.32% (n = 320,000) | activation, % at 3 µM | Oxytocin receptor (Homo sapiens), P30559;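 active = activation above the mean of all tested compounds plus 3 SD, cutoff set per screening run, cut at about 20% in these data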;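 note: peak over basal fluorescence ratio from a 100 s FLIPR kinetic read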
# V1R ag counter = agonists of human V1a receptor, primary screen, counter-screen for OXTR agonist project, fluorescence, CHO-V1R cells | activation, % at 3 µM | Fluo-8 calcium fluorescence, agonist mode; 0% DMSO, 100% 3 nM vasopressin | actives 0.25% (n = 320,000);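 active = activation above the mean activation of all tested compounds plus 3 SD, per screening run, cut at about 20% in these data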;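 note: signal is peak over basal fluorescence ratio across a 100 second FLIPR read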
# OXTR ag confirm = human OXTR agonists, confirmation, fluorescence, CHO-OTR cells, triplicate | activation, % at 3 µM | actives 20% (n = 390) | shares compounds with OXTR agonist | Fluo-8 calcium fluorescence, agonist | AID 434963, 2010;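 active = mean activation above about 20% derived from the earlier single-dose screen, limit read from the data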;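 note: peak over minimum fluorescence ratio per well during a 100 second FLIPR read; 0% = DMSO alone and 100% = oxytocin high control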
# V1aR counter 3x = V1a receptor agonists, calcium signal, counter-screen for OXTR agonist project, triplicate, fluorescence, CHO-V1R cells; shares compounds with OXTR agonist; Fluo-8 calcium fluorescence; activation, % at 3 µM; actives 10% (n = 390); AID 434991, 2010;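 active = mean activation over triplicate exceeds the hit threshold set in the earlier primary screen, cut at about 20% in these data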;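 note: peak over basal fluorescence ratio within a 100 second read; 0% = DMSO alone and 100% = 3 nM vasopressin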
# Starred values were filed as active, the others as inactive; x = no result given. Compounds with a hit are over-represented: about 0.55% of the library has one in this group of screens.
SMILES,OXTR potentiator,zfTRPN1 agonist,TRPML3 ag,OXTR agonist,V1R ag counter,OXTR ag confirm,V1aR counter 3x
COc1ccccc1Oc1ccc2c(c1)C(=O)N(CC(=O)O)C2=O,-1.9,x,x,0.9,0.4,x,x
Cc1cc(Br)c(NC(=O)COC(=O)C2CCCCC2)c(Br)c1,-1.8,x,x,-2.0,-0.8,x,x
O=Cc1[nH]c2ccccc2c1N(C(=O)CCl)c1ccc([N+](=O)[O-])cc1,-17.6,5.4,2.8,21.1*,11.2,15.8,10.7
O=C(C1CC(=O)N(c2ccc(F)cc2)C1)N1CCCCCC1 (configuration not stated),-2.3,x,x,0.2,0.8,x,x
N#CCCn1nc(-c2ccc(Cl)cc2)cc1Nc1ccccc1NC(=O)C(F)(F)F,-20.9,3.7,1.4,24.0*,18.4,3.9,2.8
COc1ccccc1-[n+]1c(C)cc(/C=C2\Sc3ccccc3N2C)cc1C,-14.1,26.0*,11.8*,25.5*,12.1,26.0*,25.6*
Cc1ccc(Oc2ccc(NC(=O)C3=CC=CN4CCS(=O)(=O)N=C34)cc2)cc1,-11.9,x,x,23.5*,6.8,9.0,2.3
CN(C)S(=O)(=O)c1cccc(NC(=O)c2ccc(-n3cncn3)c([N+](=O)[O-])c2)c1,-5.1,x,x,-0.7,-0.3,x,x
CCc1noc(C)c1C(=O)NNC(=O)COc1ccc(Br)cc1,-0.3,x,x,0.4,-0.1,x,x
CCC1(c2ccc(F)cc2)NC(=O)N(CC(=O)N2c3ccccc3CC2C)C1=O (configuration not stated),-10.9,x,x,28.5*,19.5,14.6,10.6
COc1ccc(S(=O)(=O)N(n2c(C)nnc2-n2nc(C)cc2C)S(=O)(=O)c2ccc(OC)cc2)cc1,-14.9,1.6,0.3,21.2*,0.2,0.6,0.5
CC(=O)n1cc([C@H]2C=C(C(=O)NCc3ccccc3)O[C@@H](OCc3ccc(CO)cc3)C2)c2ccccc21,-13.8,0.7,0.0,2.2,1.4,x,x
CN(C)S(=O)(=O)c1ccc(N2CCCC2)c(C(=O)Nc2ccc(F)cc2F)c1,-10.1,x,x,0.4,1.7,x,x
COc1ccc(NC(=O)CSc2ccc3c4c(cccc24)C(=O)c2ccccc2-3)cc1,-16.4,4.6,4.1,8.0,9.0,x,x
CC(=O)Nc1ccc(NC(=O)COC(=O)C2(c3ccc(Cl)cc3)CCCC2)cc1,-10.7,11.3,3.7,19.8*,17.6,12.7,11.9
CC[n+]1c(/C=C/C=C/N(C(C)=O)c2ccccc2)sc2cc(OC)ccc21,-10.7,10.0,2.2,29.1*,12.6,69.0*,90.5*
O=C(Nc1cccc(F)c1)Nc1cccc(Cl)c1,-24.7,x,x,19.9*,12.6,4.5,5.7
O=c1cc(-c2ccccc2Cl)oc2c(NS(=O)(=O)c3cc(Cl)cc(Cl)c3O)ccc(O)c12,-17.9,4.8,-0.2,27.9*,14.9,16.7,17.2
COc1ccccc1Nc1nc(-c2ccccc2)nc2ccccc12,-6.9,0.8,1.1,-1.6,0.5,x,x
NS(=O)(=O)c1ccc(CCNCc2ccccc2OCc2ccc(Cl)cc2)cc1,-24.6,x,x,27.7*,17.3,18.1,7.0
O=C(NNC(=S)NCc1ccccc1)c1cccc([N+](=O)[O-])c1,2.4,1.6,-0.1,1.4,0.3,x,x
CCOc1cccc(NC(=O)C2CC(=O)NC(=Nc3ccccc3)S2)c1 (configuration not stated),-13.3,-0.7,-0.4,1.8,1.2,x,x
O=C(Nc1ccc(Cl)c(Cl)c1)c1cccc(S(=O)(=O)NCc2cccnc2)c1,-14.4,5.2,2.6,20.3*,13.2,9.1,9.1
COc1ccc(C(=O)Nc2ccc(N3CCN(C(C)=O)CC3)cc2)cc1[N+](=O)[O-],-11.5,0.6,1.1,24.6*,-0.5,0.6,0.3
COc1ccc(C(=O)CSc2nnc(CNc3ccc(C)cc3C)o2)cc1,-22.0,-0.5,0.5,24.7*,11.1,1.8,3.1
SMILES,OXTR potentiator,zfTRPN1 agonist,TRPML3 ag,OXTR agonist,V1R ag counter,OXTR ag confirm,V1aR counter 3x
Cc1ccccc1OC(C)C(=O)Nc1ccc2c(c1)OCCO2 (configuration not stated),-5.7,x,x,-1.6,-0.4,x,x
O=[N+]([O-])c1ccc(O)c(-c2cc(C(F)(F)F)nc(-c3ccccc3)n2)c1,-22.6,x,x,25.9*,15.8,15.1,11.8
CC(=O)NNC(=S)NC(=O)c1cccc([N+](=O)[O-])c1,-5.1,0.5,0.7,4.6,0.7,x,x
N#C/C(=C\c1ccc(N2CCOCC2)o1)c1nc2ccccc2[nH]1,-22.8,2.0,1.8,42.8*,15.6,176.5*,259.2*
N#C/C(=C(/O)c1ccc([N+](=O)[O-])cc1)c1nc2ccccc2[nH]1,-9.2,2.1,1.8,2.6,1.4,x,x
Cc1ccc(S(=O)(=O)N(Cc2cc3ccccc3[nH]c2=O)c2cccc(C)c2)cc1,-6.9,-0.4,0.9,-0.8,0.8,x,x
COc1ccc(CNC(=O)c2cccnc2Sc2ccc(Cl)cc2)cc1,-10.2,0.8,-0.7,21.8*,10.1,5.5,5.0
COC(=O)c1ccc(NS(=O)(=O)c2ccccc2)o1,-2.9,1.4,1.5,-0.7,1.8,x,x
N#C/C(=N\Nc1cccc(C(F)(F)F)c1)C(=O)c1ccsc1,-12.1,24.2*,13.7*,12.0,13.1,x,x
Nc1cc(=O)[nH]c(SCc2ccc(Cl)cc2Cl)n1,-22.2,x,x,21.6*,13.6,11.2,9.8
CCOC(=O)c1cc2n(c1/N=C/N(C)C)-c1ccccc1C2=O,-10.5,1.2,0.6,24.5*,15.4,26.1*,33.0*
Clc1ccc2c(c1)C(N1CCNCC1)Cc1ccccc1S2 (configuration not stated),-17.6,15.7,2.2,29.4*,11.7,20.8*,7.0
Cc1ccc(C)c(OCCn2cc(/C=C(/C#N)C(=O)NCC3CCCO3)c3ccccc32)c1 (configuration not stated),5.9,-0.1,0.1,2.0,0.1,x,x
